Experimental findings from the array DNA melting data of Ke et al. (doi:10.1101/2024.01.08.574731) are described below.

A short description of data set [1]: folding enthalpy; higher = less favourable; fluorescence melt of hairpins on a sequencing array, two-state fit. As to conditions: sodium 0.088 M. The essentials:
(§1)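 Folding enthalpy and melting temperature were estimated with bootstrapped two-state fits and combined across four replicates by inverse-variance weighting, with fitted temperatures raised by 9.35 °C to match UV melts. The data were Cy3 fluorescence of library hairpins, with annealed Cy3 and quencher oligos, on a sequenced MiSeq flow cell in 50 mM Na-HEPES pH 8.0, 25 mM NaCl, imaged in 2.5 °C steps up to 60 °C and normalised to pre-quench Cy3 and control constructs.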

A short description of data set [2]: melting temperature; fluorescence melt of hairpins on a sequencing array, two-state fit, raised by 9.35 °C to match UV melts. The following applies: sodium 0.088 M. In short, it runs like this: as §1

Consider GTCGCCGAAAGGCAGAC ((((((....))).))), for which the folding enthalpy in data set [1] was -17.7 kcal/mol. The Tm in data set [2] came out at 61.7 °C.
As to GTCGCCGAAAGGCCTGAC ((((((....)))..))), the folding enthalpy in data set [1] is -12.4 kcal/mol. For the same sequence, the Tm in data set [2] was 31.8 °C.
Taken in the same sequence, the figures for GTCGCCGAAAGGCGTGAC ((((((....)))..))) were -8.03 kcal/mol and 36.3 °C.
The like results for GTCGCCGAAAGGCTTGAC ((((((....)))..))) were, in that order, -12.1 kcal/mol and 39.7 °C.
The like results for GTCGCCGGAAACGGCAAC ((.((((....)))).)) were, in that order, -11.2 kcal/mol and 47.1 °C.
In the case of GTCGCTCGAAAGAGGGAC (((.(((....))).))), the folding enthalpy in data set [1] is -44.3 kcal/mol. Moreover, the Tm in data set [2] stood at 63.2 °C.
On to GTCGCTGGAAACAGCAAC ((.((((....)))).)), for which, in data set [1], the folding enthalpy is -15 kcal/mol. For the same sequence, the Tm in data set [2] stood at 41.7 °C.
The like results for GTCGCTGGAAACGGTGAC (((.(.(....).).))) were, in that order, -28.6 kcal/mol and 44.2 °C.
GTCGGAACGAAAGTTGAC (((..(((....)))))): in data set [1], the folding enthalpy was -10.8 kcal/mol. The Tm in data set [2] is 32.7 °C.
Regarding GTCGGAGCGAAAGCTGAC (((..(((....)))))), the folding enthalpy in data set [1] is -22.1 kcal/mol. Further, the Tm in data set [2] was 44.3 °C.
Regarding GTCGGAGGAAACTTCGAC ((((.((....)).)))), the folding enthalpy in data set [1] is -47.7 kcal/mol. The Tm in data set [2] came to 51 °C.
Consider GTCGGCGAAAGCCAAGAC ((((((....)))..))), for which, in data set [1], the folding enthalpy is -15.2 kcal/mol. For the same sequence, the Tm in data set [2] worked out at 49.9 °C.
As to GTCGGCGAAAGCCAGGAC ((((((....)))..))), the folding enthalpy in data set [1] is -13.7 kcal/mol. The Tm in data set [2] was 49.9 °C.
Taken in the same sequence, the figures for GTCGGCGAAAGCCCAGAC ((((((....)))..))) were -13.5 kcal/mol and 42.7 °C.
The like results for GTCGGCGAAAGCCCGAC ((((((....))).))) were, in that order, -21.9 kcal/mol and 64.7 °C.
The like results for GTCGGCGAAAGCCCGGAC ((((((....)))..))) were, in that order, -14.2 kcal/mol and 42.4 °C.
Turning to GTCGGCGAAAGCCTCGAC ((((((....)))..))), the folding enthalpy in data set [1] is -14.7 kcal/mol. In addition, the Tm in data set [2] amounted to 42.4 °C.
In the case of GTCGGCGGAAACACCGAC (((((.(....).))))), in data set [1], the folding enthalpy is -37.9 kcal/mol. Also, in data set [2], the Tm was 55.3 °C.
For GTCGGCGGAAACGCCAAC ((.((((....)))).)), the folding enthalpy in data set [1] is -12.7 kcal/mol. In data set [2], the Tm was 48.2 °C.
As for GTCGGCGGAAACGCTGAC (((.(((....))).))), in data set [1], the folding enthalpy is -39.3 kcal/mol. Also, the Tm in data set [2] turned out to be 63.1 °C.
For the sequence GTCGGCGGAAACGCTGGC (.(.(((....))).).), in data set [1], the folding enthalpy is -21.2 kcal/mol. In data set [2], the Tm is 50.5 °C.
Taken in the same sequence, the figures for GTCGGGCCGAAAGGCGAC (((..(((....)))))) were -14.5 kcal/mol and 51 °C.
GTCGGGCGAAAGCCGGAC (((.(((....))).))): the folding enthalpy in data set [1] was -27.7 kcal/mol. The Tm in data set [2] is 67.7 °C.
Taken in the same sequence, the figures for GTCGGGGGAAACCCCGGC (.(((((....))))).) were -22 kcal/mol and 62.5 °C.
Taken in the same sequence, the figures for GTCGGGTCGAAAGACGAC (((..(((....)))))) were -19.8 kcal/mol and 47.4 °C.
For the sequence GTCGGTGCGAAAGCAGAC (((..(((....)))))), the folding enthalpy in data set [1] was -14.2 kcal/mol. Moreover, the Tm in data set [2] was 45.2 °C.
The like results for GTCGTAGAAATACGAC ((((((....)))))) were, in that order, -38 kcal/mol and 56 °C.
Taken in the same sequence, the figures for GTCGTATCGAAAGATGAC (((..(((....)))))) were -20 kcal/mol and 34.1 °C.
Taken in the same sequence, the figures for GTCGTCGAAAGACAAGAC ((((((....)))..))) were -20 kcal/mol and 44.7 °C.
On to GTCGTCGAAAGACACGAC ((((((....)))..))), for which the folding enthalpy in data set [1] was -16.7 kcal/mol. For the same sequence, the Tm in data set [2] was determined as 48.1 °C.
Regarding GTCGTCGAAAGACGGGAC ((((((....)))..))), the folding enthalpy in data set [1] is -10.3 kcal/mol. Moreover, in data set [2], the Tm was determined as 41.4 °C.
The like results for GTCGTGCGAAAGCAGGAC (((.(((....))).))) were, in that order, -35.9 kcal/mol and 64.5 °C.
As to GTCGTTCCGAAAGGAGAC (((..(((....)))))), the folding enthalpy in data set [1] was -22 kcal/mol. Moreover, in data set [2], the Tm came out at 35.1 °C.
As to GTCGTTCGAAAGAAGGAC (((.(((....))).))), the folding enthalpy in data set [1] is -38.1 kcal/mol. Further, the Tm in data set [2] turned out to be 52.2 °C.
For the sequence GTCGTTGAAAAACGAC ((((((....)))))), in data set [1], the folding enthalpy was -35.2 kcal/mol. Moreover, in data set [2], the Tm came to 61.6 °C.
For the sequence GTCGTTGGAAACAACAAC ((.((((....)))).)), the folding enthalpy in data set [1] is -17.7 kcal/mol. Further, the Tm in data set [2] stood at 34.8 °C.
With GTCGTTGGAAACAACGAC (((((((....))))))), the folding enthalpy in data set [1] is -41.6 kcal/mol. In addition, the Tm in data set [2] was 67.6 °C.
